Measured values: article PMC10993246 (ACS Omega, 2024)
Residues, ends and D or L forms follow the SMILES beside them.

Columns and labels:
[1] = test system: mouse fibroblast 3T3 cells; conditions: cell fixation conditions, ref 36 (Rhee et al.); cited from earlier work
[2] = test system: 3T3 cells; assay: Membrane penetrability, fixed cells, fluorescence and confocal microscopy; assay type: cell-based, mouse; conditions: fixed 3T3 cells, 50 μM in PBS, 6 h, 4 °C, confocal microscopy
[3] = test system: L929 cells; assay: Cell proliferation / cytotoxicity MTT assay; assay type: cell-based; conditions: 48 h; for toxicity toward the cells: L929 cells, 10, 25, 50 and 100 μM, IC50 values could not be calculated
Procedure, shortened: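 L929 cells were seeded at 0.5 × 10^4 cells per well and held 24 h in complete medium. Fluorescein-labelled and unlabelled test peptides were then added at 10, 25, 50 and 100 μM for 48 h. MTT was applied for 4 h at 37 °C in the dark, formazan was dissolved in DMSO, and A570 was read. % viability = treated/untreated absorbance; mean ± SD; two-way ANOVA.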

[4] = ref 43 (Futaki et al.); cited from earlier work

Row | Molecule | toxicity toward the cells [3] | cellular viability at 25 and 50 μM compared to 10 μM ([3]; L929 cells) | localization of CPPs [4] | further results
1 | CSIPPEVKFNPFVYLI [C105Y] | – | – | – | localization of the fluorescent-tagged peptide [1]: enriched fluorescence signal in the nucleus in addition to being present in the cytoplasm
2 | FITC-VGSLR | does not show any toxicity | increased progressively | – | subcellular localization [2]: localization of the peptide at the nucleus was more than that in the cytoplasm; cell proliferation compared to the untreated cells ([3]; L929 cells, 50 μM, absorbance 570 nm, p < 0.0001): higher proliferation; cell viability at 100 μM ([3]; L929 cells, 100 μM): reduced viability
3 | Tat-(48–60): CPP reported by Futaki et al. (GRKKRRQRRRAHQ; UniProt P04608 48-60, looked up, fragment) | – | – | in both the cytoplasm and nucleus | –
4 | GRRRRRRRRRPPQ [R9-TAT] | – | – | in both the cytoplasm and nucleus | –
5 | CC(C)C[C@H](NC(=O)[C@H](CO)NC(=O)CNC(=O)[C@@H](N)C(C)C)C(=O)N[C@@H](CCCNC(=N)N)C(=O)O [VGSLR] (H-VGSLR-OH) | did not show any significant toxicity | increased progressively | – | –
